Experiments:
HT-29 = test: Growth inhibitory activity against human colon HT-29 cell line; type: functional
Procedure, shortened: (§1)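 Cell-line screen run at NCI by published procedures. […] The mean graph midpoint is taken across all human cancer cell lines successfully tested.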

NCI-H522 = test: Growth inhibitory activity against human lung NCI-H522 cell line; type: functional; procedure, shortened: as §1
[1] = tested on: Panel (Carcinoma cell lines); test: Mean graph mid point value for cytotoxic activity against human cancer cell lines was determined; type: functional; procedure, shortened: as §1
SW-620 = test: Growth inhibitory activity against human colon SW620 cell line; type: functional; procedure, shortened: as §1
MCF7 = test: Growth inhibitory activity against human breast MCF-7 cell line; type: functional; procedure, shortened: as §1
HCT-116 [2] = test: Diameter of zone of inhibition for cell colony formation of solid tumor HCT116 at the dose of 200 ug; type: functional, Homo sapiens
Procedure, shortened: (§2)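 HCT116, L1210 leukaemia and normal fibroblast cells were seeded in soft agar in separate 60 mm dishes. The compound was applied to a filter-paper disk laid on the agar. Colony-formation inhibition zones were read after 6–7 days at 37 °C and expressed in zone units (200 units = 6.5 mm; 950 = total inhibition; 0 = none). n > 2 unless otherwise indicated.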

HCT-116 [3] = test: Growth inhibitory activity against human colon HCT116 cell line; type: functional; procedure, shortened: as §1
RXF 393 = test: Growth inhibitory activity against human renal RXF-393 cell line; type: functional; procedure, shortened: as §1
[4] = Diameter of zone of inhibition for cell colony formation of normal fibroblast at the dose of 200 ug; Range is 0-11; type: functional, Homo sapiens
Procedure, shortened: (§3)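 Soft agar disk diffusion: leukemia (L1210), solid tumor (HCT116, or colon H15) and normal fibroblast cells seeded in soft agar in separate 60 mm dishes. Compound applied to a filter paper disk (dose in μg/disk) set on the agar. Colony-formation inhibition zones read after 6–7 days at 37 °C. 200 zone units = 6.5 mm; 950 = total inhibition; a range marks partial colony shrinkage. n > 2 unless noted.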

L1210 [5] = test: Diameter of zone of inhibition for cell colony formation of L1210 leukemia cell lines at the dose of 200 ug; type: functional, Mus musculus; procedure, shortened: as §3
HL-60 = test: Growth inhibitory activity against human leukemia HL-60 (TB) cell line; type: functional; parameters: unit not given here
L1210 [6] = test: Diameter of zone of inhibition for cell colony formation of leukemia L1210 at the dose of 200 ug; Range is 1.3-5.85; type: functional, Mus musculus; procedure, shortened: as §3
[7] = Diameter of zone of inhibition for cell colony formation of normal fibroblast at the dose of 200 ug; Range is 0-11.7; type: functional, Homo sapiens; procedure, shortened: as §3
Mus musculus [8] = test: Tumor growth delay of human HCT116 colorectal carcinoma in mice after intravenous administration at dose of 85 mg/kg; type: functional
Procedure, shortened: (§4)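 Female nude mice were implanted with HCT116 tumour tissue from donor mice and randomized once tumours averaged 100 mm3. The sodium salt in saline (pH 7.4) was given by iv bolus on days 1–5 and 8–12. Tumour volumes were recorded twice weekly. TGD = T − C, the time to reach 500 mm3 taken from a fitted tumour-growth model.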

Mus musculus [9] = test: Tumor growth delay of human HCT116 colorectal carcinoma in mice after intravenous administration at dose of 128 mg/kg; type: functional; procedure, shortened: as §4
Mus musculus [10] = test: Tumor growth delay of human HCT116 colorectal carcinoma in mice after intravenous administration at dose of 64 mg/kg; type: functional; procedure, shortened: as §4
L1210 [11] = test: Diameter of zone of inhibition for cell colony formation of leukemia L1210 at the dose of 200 ug; Range is 0-9.1; type: functional, Mus musculus; procedure, shortened: as §3
[12] = Diameter of zone of inhibition for cell colony formation of normal fibroblast at the dose of 200 ug; Range is 0-16.9; type: functional, Homo sapiens; procedure, shortened: as §3
HCT-116 [13] = test: Diameter of zone of inhibition for cell colony formation of solid tumor HCT116 at the dose of 190 ug; type: functional, Homo sapiens; procedure, shortened: as §3
[14] = Diameter of zone of inhibition for cell colony formation of normal fibroblast at the dose of 190 ug; Range is 0-16.575; type: functional, Homo sapiens; procedure, shortened: as §3
L1210 [15] = test: Diameter of zone of inhibition for cell colony formation of leukemia L1210 at the dose of 190 ug; Range is 0-10.4; type: functional, Mus musculus; procedure, shortened: as §3
[16] = Diameter of zone of inhibition for cell colony formation of normal fibroblast at the dose of 210 ug; Range is 0-6.5; type: functional, Homo sapiens; procedure, shortened: as §3
HCT-116 [17] = test: Diameter of zone of inhibition for cell colony formation of solid tumor HCT116 at the dose of 210 ug; type: functional, Homo sapiens; procedure, shortened: as §2
L1210 [18] = test: Diameter of zone of inhibition for cell colony formation of leukemia L1210 at the dose of 210 ug; Range is 0-5.525; type: functional, Mus musculus; procedure, shortened: as §3
L1210 [19] = test: Diameter of zone of inhibition for cell colony formation of leukemia L1210 at the dose of 200 ug; Range is 0-6.5; type: functional, Mus musculus; procedure, shortened: as §3
[20] = Diameter of zone of inhibition for cell colony formation of normal fibroblast at the dose of 200 ug; Range is 0-2.6; type: functional, Homo sapiens; procedure, shortened: as §3
L1210 [21] = test: Diameter of zone of inhibition for cell colony formation of leukemia L1210 at the dose of 190 ug; type: functional, Mus musculus; procedure, shortened: as §3
[22] = Diameter of zone of inhibition for cell colony formation of normal fibroblast at the dose of 190 ug; Range is; type: functional, Homo sapiens; procedure, shortened: as §3
HCT-116 [23] = test: Diameter of zone of inhibition for cell colony formation of solid tumor HCT116 at the dose of 210 ug: range is 6.5-8.125; type: functional, Homo sapiens; procedure, shortened: as §2
L1210 [24] = test: Diameter of zone of inhibition for cell colony formation of leukemia L1210 at the dose of 210 ug; type: functional, Mus musculus; procedure, shortened: as §3
[25] = Diameter of zone of inhibition for cell colony formation of normal fibroblast at the dose of 190 ug; Range is 0-.975; type: functional, Homo sapiens; procedure, shortened: as §3
[26] = Diameter of zone of inhibition for cell colony formation of normal fibroblast at the dose of 190 ug; Range is 0-6.5; type: functional, Homo sapiens; procedure, shortened: as §3
L1210 [27] = test: Diameter of zone of inhibition for cell colony formation of leukemia L1210 at the dose of 190 ug; Range is 3.75-4.875; type: functional, Mus musculus; procedure, shortened: as §3
L1210 [28] = test: Diameter of zone of inhibition for cell colony formation of leukemia L1210 at the dose of 210 ug; Range is 0-11.375; type: functional, Mus musculus; procedure, shortened: as §3
[29] = Diameter of zone of inhibition for cell colony formation of normal fibroblast at the dose of 210 ug; Range is 0-13; type: functional, Homo sapiens; procedure, shortened: as §3
L1210 [30] = test: Diameter of zone of inhibition for cell colony formation of leukemia L1210 at the dose of 200 ug; type: functional, Mus musculus; procedure, shortened: as §3
[31] = Diameter of zone of inhibition for cell colony formation of normal fibroblast at the dose of 210 ug; type: functional, Homo sapiens; procedure, shortened: as §3

O=C(NS(=O)(=O)c1ccc(Cl)cc1)c1ccc(Cl)cc1Cl
GI50 (HT-29): 54.8 µM | GI50 (NCI-H522): 8.6 µM | MGM [1]: 26.3 | GI50 (SW-620): 39.6 µM | GI50 (MCF7): 1.5 µM | Inhibition (HCT-116 [2]): 19.5 mm | GI50 (HCT-116 [3]): 5.3 µM | GI50 (RXF 393): 11 µM | Inhibition [4]: 11 mm | Inhibition (L1210 [5]): 6.5 mm | GI50 (HL-60): 34.7

O=C(NS(=O)(=O)c1ccc(Cl)c(Cl)c1)c1ccc(Cl)cc1Cl
Inhibition (HCT-116 [2]): 18.2 mm | Inhibition (L1210 [6]): 5.85 mm | Inhibition [7]: 11.7 mm

O=C(NS(=O)(=O)c1ccccc1)c1ccc(Cl)cc1Cl
Growth delay (Mus musculus [8]): 15 days | GI50 (HT-29): 52 µM | GI50 (NCI-H522): 18.7 µM | MGM [1]: 33.1 | GI50 (SW-620): 8.6 µM | GI50 (MCF7): 18.9 µM | GI50 (HCT-116 [3]): 5.4 µM | GI50 (RXF 393): 4.3 µM | Growth delay (Mus musculus [9]): 22 days | Growth delay (Mus musculus [10]): 14 days | GI50 (HL-60): 32.9

O=C(NS(=O)(=O)c1ccc(F)cc1)c1ccc(Cl)cc1Cl
Inhibition (L1210 [11]): 9.1 mm | Inhibition [12]: 16.9 mm | Inhibition (HCT-116 [2]): 28.6 mm

Cc1ccc(S(=O)(=O)NC(=O)c2ccc(Cl)cc2Cl)cc1
Inhibition (HCT-116 [13]): 27.3 mm | Inhibition [14]: 16.57 mm | Inhibition (L1210 [15]): 10.4 mm

O=C(NS(=O)(=O)c1cc(Cl)cc(Cl)c1)c1ccc(Cl)cc1Cl
Inhibition [16]: 6.5 mm | Inhibition (HCT-116 [17]): 12.35 mm | Inhibition (L1210 [18]): 5.52 mm

COC(=O)c1ccc(S(=O)(=O)NC(=O)c2ccc(Cl)cc2Cl)cc1
Inhibition (L1210 [19]): 6.5 mm | Inhibition [20]: 2.6 mm | Inhibition (HCT-116 [2]): 21.12 mm

O=C(NS(=O)(=O)c1ccc([N+](=O)[O-])cc1)c1ccc(Cl)cc1Cl
Inhibition (HCT-116 [13]): 17.55 mm | Inhibition (L1210 [21]): 3.57 mm | Inhibition [22]: 10.07 mm

Cc1cccc(S(=O)(=O)NC(=O)c2ccc(Cl)cc2Cl)c1
Inhibition [16]: 6.5 mm | Inhibition (HCT-116 [23]): 8.12 mm | Inhibition (L1210 [24]): 6.5 mm

O=C(NS(=O)(=O)c1ccc(Cl)cc1)c1cccc(Br)c1
Inhibition (HCT-116 [13]): 10.4 mm | Inhibition (L1210 [21]): 6.82 mm | Inhibition [25]: 0.97 mm

O=C(NS(=O)(=O)c1cccc(Cl)c1)c1ccc(Cl)cc1Cl
Inhibition [26]: 6.5 mm | Inhibition (HCT-116 [13]): 16.73 mm | Inhibition (L1210 [27]): 4.87 mm

CN(C)c1ccc(S(=O)(=O)NC(=O)c2ccc(Cl)cc2Cl)cc1
Inhibition (L1210 [28]): 11.37 mm | Inhibition [29]: 13 mm | Inhibition (HCT-116 [17]): 28.75 mm

O=C(NS(=O)(=O)c1ccc(Cl)cc1)c1ccc(C(F)(F)F)cc1C(F)(F)F
Inhibition (HCT-116 [2]): 16.9 mm | Inhibition [7]: 11.7 mm | Inhibition (L1210 [30]): 0 mm

O=C(NS(=O)(=O)c1ccccc1Cl)c1ccc(Cl)cc1Cl
Inhibition [31]: 0 mm | Inhibition (HCT-116 [17]): 0 mm | Inhibition (L1210 [24]): 0 mm
